Here are results for 31 compounds from ChEMBL document CHEMBL1667850, “Indol-2-yl ethanones as novel indoleamine 2,3-dioxygenase (IDO) inhibitors” (Bioorg Med Chem, 2011).

Series [1] concerns the target T1, Indoleamine 2,3-dioxygenase 1 (Homo sapiens, UniProt P14902). Briefly: Inhibition of human IDO activity by spectrophotometry.
Target sequence in this assay (P14902 whole entry): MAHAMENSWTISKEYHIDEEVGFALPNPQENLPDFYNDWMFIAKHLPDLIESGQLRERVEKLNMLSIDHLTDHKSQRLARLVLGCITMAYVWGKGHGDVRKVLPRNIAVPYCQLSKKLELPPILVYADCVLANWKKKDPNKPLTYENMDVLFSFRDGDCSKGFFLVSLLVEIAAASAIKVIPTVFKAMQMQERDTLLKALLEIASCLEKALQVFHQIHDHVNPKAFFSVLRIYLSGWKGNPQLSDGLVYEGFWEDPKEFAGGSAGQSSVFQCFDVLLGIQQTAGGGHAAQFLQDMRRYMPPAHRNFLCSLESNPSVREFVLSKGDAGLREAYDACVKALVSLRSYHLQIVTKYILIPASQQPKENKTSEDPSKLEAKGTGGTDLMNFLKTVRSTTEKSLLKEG
The target in series [2] is Indoleamine 2,3-dioxygenase 1 (Mus musculus) (UniProt P28776). Briefly: Inhibition of mouse IDO expressed in mouse P815B cells assessed as tryptophan degradation at 20 uM. Format: cell-based. The gist of the method: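 2×10^5 cells per well incubated overnight at 37 °C in HBSS with 80 μM L-Trp and 20 μM compound. Supernatant was acetonitrile-precipitated and analysed by HPLC for Trp (280 nm) and kynurenine (360 nm). Percent inhibition of Trp degradation and kynurenine production was calculated relative to maximal activity.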
Sequence of Indoleamine 2,3-dioxygenase 1 (Mus musculus) (P28776 whole entry, looked up): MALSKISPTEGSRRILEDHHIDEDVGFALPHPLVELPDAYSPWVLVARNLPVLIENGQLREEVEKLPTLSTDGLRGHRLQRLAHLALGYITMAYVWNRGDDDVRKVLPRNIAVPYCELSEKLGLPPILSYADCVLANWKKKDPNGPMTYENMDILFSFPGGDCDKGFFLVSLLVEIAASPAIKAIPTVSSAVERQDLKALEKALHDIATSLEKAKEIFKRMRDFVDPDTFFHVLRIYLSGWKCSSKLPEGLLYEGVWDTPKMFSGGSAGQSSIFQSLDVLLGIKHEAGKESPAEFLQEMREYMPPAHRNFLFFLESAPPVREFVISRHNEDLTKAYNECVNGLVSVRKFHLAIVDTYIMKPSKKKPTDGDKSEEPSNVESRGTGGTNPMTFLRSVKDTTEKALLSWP

Series [3] has as its target T1, Indoleamine 2,3-dioxygenase 1. Briefly: Inhibition of IDO.
Target sequence in this assay (P14902 whole entry): as the sequence (P14902 whole entry) above
The nature of series [4]: Cytotoxicity against mouse P815B cells at 20 uM by MTT assay. Format: cell-based. The procedure, abridged: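 MTT viability on the cells left in wells after the 20 μM overnight IDO assay in HBSS at 37 °C. Culture medium (Iscove, 10% FCS, amino acids) and MTT were added for 3–4 h at 37 °C. Formazan was dissolved in SDS/DMF overnight at 37 °C and read at 570/650 nm.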
Series [5] addresses T1, Indoleamine 2,3-dioxygenase 1. The series is described as follows: Inhibition of human IDO activity at 100 uM by spectrophotometry. The gist of the method: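 Recombinant N-His-tagged human IDO (Ala2–Gly403), expressed in E. coli BL21 AI and Ni-IMAC purified, 0.375 μg per well. Reaction in 50 mM phosphate pH 6.5 with 5 μM methylene blue, 40 mM ascorbate and 100 μM L-Trp, 60 min at room temperature. Stopped with 1 mM H2O2; change in OD320 read against a pre-enzyme baseline.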
Target sequence in this assay (P14902 whole entry, looked up): as the sequence (P14902 whole entry) above

SMILES strings stand for the structures. Active and inactive are the calls of the source. No cut-off for these calls is given here.

For orientation: IC50 means the concentration that gives 50% inhibition. A word on the inhibition: it is the percentage by which the read-out fell short of the control. In the case of `O=C(Cc1cccnc1)c1cc2c(O)cccc2[nH]1`, in series [1] (read-out: IC50), the IC50 was found to be 83 µM. Further, the inhibition result in series [2] is “inactive”. Consider `O=C(Cc1cccnc1)c1cc2cc(Cl)ccc2[nH]1`, for which the IC50 in series [1] (read-out: IC50) worked out at 24.6 µM. Further, in series [2], the inhibition was 24%. The like results for `O=C(Cc1cccnc1)c1cc2c(Cl)cc(Cl)cc2[nH]1` were, in that order, 139 µM and “inactive”. The like results for `O=C(Cc1cccnc1)c1cc2ccc(F)cc2[nH]1` were, in that order, 43 µM and “inactive”.

Turning to `Cn1c(C(=O)Cc2cccnc2)cc2ccccc21`, in series [1] (read-out: IC50), the IC50 was found to be 34 µM. Moreover, the inhibition result in series [2] is “inactive”. The like results for `COc1ccc2[nH]c(C(=O)Cc3cccnc3)cc2c1O` were, in that order, 63 µM and 11%.

Turning to `O=C(Cc1cccnc1)c1cc2cc(F)ccc2[nH]1`, the IC50 in series [1] (read-out: IC50) was 36 µM. For the same compound, in series [2], the inhibition was 24%.

In general, Ki refers to a dissociation constant, usually derived from enzyme kinetics or from competition with a known ligand. Read a low Ki as higher affinity. In series [3], `c1ccc2c(c1)[nH]c1cnccc12` [NORHARMANE] gave a Ki of 120 µM. With `COc1ccc2[nH]c(C(=O)Cc3cccnc3)cc2c1OCc1ccccc1`, the IC50 result in series [1] is on record as “Not Active”. For the same compound, the inhibition result in series [2] is “inactive”.

As for `COc1ccc2[nH]c(C(=O)Cc3cccnc3)cc2c1`, the IC50 in series [1] (read-out: IC50) amounted to 49 µM. Regarding `CC(C(=O)c1cc2ccccc2[nH]1)c1cccnc1` (stereo not given), the IC50 in series [1] (read-out: IC50) came to 141 µM. The inhibition entry in series [2] was “inactive”. For the compound `OC(Cc1cccnc1)c1cc2ccccc2[nH]1` (stereo not given), the IC50 entry in series [1] is given as “Not Active”. For the same compound, in series [2], the inhibition result was “inactive”. As to `Cc1ccc2[nH]c(C(=O)Cc3cccnc3)cc2c1`, in series [1] (read-out: IC50), the IC50 amounted to 87 µM. Also, the inhibition in series [2] came to 21%. `O=C(Cc1cccnc1)c1cc2c(F)cccc2[nH]1`: the IC50 in series [1] (read-out: IC50) was 153 µM. The inhibition in series [2] amounted to 12%. The like results for `O=C(Nc1cccnc1)c1cc2ccccc2[nH]1` were, in that order, 94 µM and “inactive”. Consider `O=C(Cc1cccnc1)c1cc2cc(O)ccc2[nH]1`, for which, in series [1] (read-out: IC50), the IC50 is 37 µM. Besides, the inhibition result in series [2] was “inactive”. On to `COc1cc(OC)c2cc(C(=O)Cc3cccnc3)[nH]c2c1`, for which the IC50 in series [1] (read-out: IC50) was determined as 45 µM. Also, the Activity result in series [4] was “Toxic”. As for `O=C(Cc1cnccn1)c1cc2ccccc2[nH]1`, the IC50 in series [1] (read-out: IC50) was 26.2 µM. In series [2], the inhibition entry is “inactive”. The like results for `O=C(Cc1ccccc1)c1cc2ccccc2[nH]1` were, in that order, 29 µM and “inactive”. The like results for `O=C(Cc1cccnc1)c1cc2cc(Br)ccc2[nH]1` were, in that order, 18 µM and “inactive”.

With `O=C(Cc1cccnc1)c1cc2cc([N+](=O)[O-])ccc2[nH]1`, the IC50 result in series [1] was “Not Active”. The inhibition entry in series [2] was “inactive”.

On to `O=C(Cc1cccnc1)c1cc2ccccc2[nH]1`, for which, in series [1] (read-out: IC50), the IC50 was found to be 65 µM. For the same compound, in series [2], the inhibition amounted to 13%. Consider `COc1cccc2cc(C(=O)Cc3cccnc3)[nH]c12`, for which, in series [1] (read-out: IC50), the IC50 turned out to be 82 µM. In addition, the inhibition in series [2] worked out at 6%. The like results for `O=C(Cc1ccccn1)c1cc2ccccc2[nH]1` were, in that order, 37 µM and 10%. Take `O=C(Cc1cccnc1)c1cc2cc(OC(F)(F)F)ccc2[nH]1`: in series [1] (read-out: IC50), the IC50 stood at 13.1 µM. Besides, the inhibition in series [2] stood at 12%. Turning to `O=C(Cc1ccncc1)c1cc2ccccc2[nH]1`, in series [1], the IC50 result is “Not Active”. Besides, the inhibition entry in series [2] was “inactive”. Turning to `O/N=C(/Cc1cccnc1)c1cc2ccccc2[nH]1`, the inhibition was determined as 19.4% in series [5] and 25% in series [2].

With `COc1cccc2[nH]c(C(=O)Cc3cccnc3)cc12`, the IC50 in series [1] (read-out: IC50) came out at 58 µM. In addition, in series [2], the inhibition entry was “inactive”. In the case of `c1cncc(CCc2cc3ccccc3[nH]2)c1`, the IC50 result in series [1] is reported as “Not Active”. In series [2], the inhibition entry is “inactive”. The like results for `O=C(Cc1cccnc1)c1[nH]c2ccccc2c1Br` were, in that order, “Not Active” and “inactive”. Regarding `O=C(Cc1cccnc1)c1cc2cc(-c3ccccc3)ccc2[nH]1`, in series [1] (read-out: IC50), the IC50 is 96 µM. Besides, the inhibition entry in series [2] was “inactive”.
